# In the library only some 3.5% were active in any assay of this set; here they are far more common.
# RGS4 inh – inhibitors of human RGS4 | P49798 | HEK293 M3R/RGS4 inducible, Fluo-4 calcium flux; active compounds read high; triggered by carbachol at its EC20 | B-score at 10 µM | 0.45% of 310,000 active | AID 463165;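 active = B-score, a plate-corrected calcium signal, over three deviations above library mean, with baseline fluorescence within five deviations of library mean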;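 also: RGS4 expression induced by doxycycline in cells with stable M3 receptor; B-score is computed from the integrated fluorescence ratio over baseline after carbachol; higher B-score means a larger calcium signal and so more RGS4 inhibition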
# Target sequence (P49798 whole entry, looked up): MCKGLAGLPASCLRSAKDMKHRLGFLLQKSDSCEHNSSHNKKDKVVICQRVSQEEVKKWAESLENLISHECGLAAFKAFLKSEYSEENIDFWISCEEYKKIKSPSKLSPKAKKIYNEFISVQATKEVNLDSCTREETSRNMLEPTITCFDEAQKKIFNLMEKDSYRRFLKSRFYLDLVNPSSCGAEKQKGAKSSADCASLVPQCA
# RGS4 pot – RGS4 potentiation or activation | 0.92% of 310,000 active | B-score at 10 µM | HEK293 M3R/inducible RGS4, carbachol calcium flux Fluo4; active compounds read low | AID 463111;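 active = B-score of the integrated calcium signal more than 4 SD below the library mean, with starting fluorescence not abnormally high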;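 also: negative B-score means reduced calcium response which marks RGS4 activation or potentiation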
#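 System – HEK293 FlpIn-TREx cells, stable M3R, doxycycline-inducible RGS4 · Reagent – ECmax carbachol challenge · Times – compound preincubation 20 min at room temperature before agonist · Technique – Fluo4 fluorescence kinetic imaging of calcium · Measure – B score of integrated Fluo4 ratio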
# MrgX1 allo act – human MrgX1 positive allosteric modulation, primary screen; Q96LB2; MrgX1-HEK293, Fluo-4 calcium flux, FDSS; active compounds read high; B-score at 10 µM; 0.63% of 310,000 active; AID 588675;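 active = plate-corrected calcium response at least 3 library SD above typical, normal starting fluorescence, not activating the receptor alone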;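 also: compound read alongside a low EC10 to EC30 dose of BAM8-22 agonist; peak minus trough fluorescence over baseline measured at the second addition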
# MrgX1 antagonist – antagonists of human MrgX1 receptor; Q96LB2; MRGX1-HEK293 calcium flux, Fluo-4, BAM8-22 antagonism; active compounds read low; 1.3% of 310,000 active; B-score at 10 µM;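 active = calcium-response B-score plate-corrected more than 3 library SD below zero, starting fluorescence within 5 deviations, no agonist response on first addition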;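 also: peak minus trough fluorescence over baseline after final BAM8-22 challenge near maximal dose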
# MrgX1 ag – human MrgX1 receptor agonism, primary screen; Q96LB2; MrgX1-HEK293 cells, Fluo-4 calcium fluorescence, agonist mode; active compounds read high; B-score at 10 µM; 0.44% of 310,000 active;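 active = calcium response B-score plate-corrected fluorescence ratio at least 3 library SD, with starting fluorescence B-score inside 5 SD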
#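 Test system: HEK293 cells stably expressing human MrgX1 receptor; amount: 15,000 cells per well; doses: compound delivered in addition one of three; times: overnight plating before 1 h dye loading; detection: Fluo-4 NW calcium-flux fluorescence, kinetic read; read-out basis: B-scored fluorescence response ratio; controls: positive and negative controls per plate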
# MrgX1 ant reconf – reconfirmed antagonist of human MrgX1 receptor signaling; shares compounds with MrgX1 antagonist; MrgX1-HEK293, BAM8-22 calcium flux, Fluo-4; active compounds read low; remaining BAM8-22 calcium response % of control (active compounds read low), % at 10 µM; 19% of 2,300 active;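 active = remaining agonist calcium response no higher than 100% minus 3 SD of agonist-only control wells, with starting fluorescence near control levels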;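 also: agonist BAM8-22 given at a near maximal EC90 to ECmax level; peak minus minimum fluorescence divided by baseline after agonist addition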
# HEK293 Ca flux – MrgX1 antagonist counter-screen hit in parental HEK293 cells; 2% of 4,000 active; Fluo-4 calcium fluorescence, FDSS; shares compounds with MrgX1 antagonist; fluorescence ratio F(max-min)/F0 at 10 µM;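 active = duplicate-averaged calcium fluorescence ratio at least three times the standard deviation of buffer wells, a nonspecific response in parental cells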
# HEK293 Ca counter – MrgX1 allosteric activator counter-screen hit in parental HEK293 cells | fluorescence ratio F(max-min)/F0 at 10 µM | shares compounds with MrgX1 antagonist | 0.4% of 4,000 active | parental HEK293 calcium flux, Fluo-4 fluorescence ratio; active compounds read high;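 active = calcium fluorescence ratio, averaged over duplicates, at least 3 SD of the buffer-well ratio, meaning a nonspecific response in receptor-free cells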;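 also: untransfected parental HEK293 lacking MrgX1 used as counterscreen for MrgX1 allosteric activators; fluorescence change taken during the second addition on a kinetic imager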
# HEK293 Ca cntr2 – activity in parental HEK293 cells lacking MrgX1 receptor. Fluo-4 calcium fluorescence (FDSS); active compounds read high. AID 624115. fluorescence ratio F(max-min)/F0 at 10 µM. 8.7% of 4,000 active. shares compounds with MrgX1 antagonist;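 active = calcium fluorescence ratio at least three times the spread of buffer wells, meaning a non-specific response in parental cells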
# Active calls of the source: *; i = inactive; x = no result shown.
SMILES,RGS4 inh,RGS4 pot,MrgX1 allo act,MrgX1 antagonist,MrgX1 ag,MrgX1 ant reconf,HEK293 Ca flux,HEK293 Ca counter,HEK293 Ca cntr2
Cc1cccc(CNC(=O)Cn2ccc3cc(S(=O)(=O)N4CCCC4)ccc32)c1,i,i,i,-6.8*,i,i,i,i,i
COCCn1ccc2c(OCC(=O)NCCc3ccccc3)cccc2c1=O,i,i,i,i,i,x,x,x,x
Cc1nn(-c2ccccc2)nc1-c1nnc(-c2ccc(C(F)(F)F)cc2)o1,i,i,i,i,i,x,x,x,x
CCCCCCCc1n[nH]c(=S)n1Cc1ccccc1,i,i,i,i,i,x,x,x,x
Oc1ccccc1-c1nnc(SCCN2CCOCC2)n1Cc1ccccc1,i,i,i,-6.8*,i,i,i,i,i
COc1ccc(-c2cc(-c3ccccc3)nc(-c3ccc4c(c3)NC(=O)CO4)c2)cc1,i,i,i,-5.9*,i,i,i,i,i
COc1ccc(COC(=O)c2ccc(S(=O)(=O)N3CCC(C)CC3)cc2)cc1,i,i,i,-6.8*,i,i,i,i,i
CC(C)c1nnc(NC(=O)c2nc(S(=O)(=O)Cc3ccccc3)ncc2Cl)s1,i,i,i,-5.3*,i,81%*,i,i,i
CCCNC(=S)N1CCC(C(=O)c2ccc3c(c2)OCCO3)CC1,i,i,i,i,i,x,x,x,x
N#C/C(=C(/O)c1cccc(F)c1)c1nc2ccccc2s1,i,i,i,i,i,x,x,x,x
O=C(CCC1CCCN(C(=O)CCC(F)(F)F)C1)NCc1ccc(F)c(F)c1 (centres undefined),i,i,i,-4.8*,i,i,i,i,i
Cc1cc(-c2ccccc2N)n[nH]1,i,i,i,-6.4*,i,i,i,i,i
Cc1cc(NCCCN2CCOCC2)n2c(nc3ccccc32)c1C#N,i,i,i,-6*,i,78%*,i,i,i
COc1ccccc1NC(=O)CN1CCN(CC(=O)Nc2ccc(S(N)(=O)=O)cc2)CC1,i,i,i,-7.6*,i,i,i,i,i
C=CCOc1ccccc1CN1CCC(n2nccc2NC(=O)C2CC2)CC1,i,i,x,x,x,x,x,x,x
CCC(C)NC(=O)C1c2ccccc2C(=O)N(c2ccc(OC)cc2)C1c1ccc(OC)cc1 (centres undefined),i,i,i,-6.5*,i,i,i,i,i
COc1ccc2cc(C)c3nnc(SCC(=O)Nc4nc(-c5ccccc5)cs4)n3c2c1,i,i,i,i,i,x,x,x,x
O=C(COc1cc(Cl)ccc1Cl)Nc1nnc(C2CC2)s1,i,i,i,-4.6*,i,i,i,i,i
Cc1cc(NC(=O)CSc2ccc(-c3ccc(Br)cc3)nn2)no1,i,i,i,-8.2*,i,i,i,i,i
CN(C)/C=C/C(=O)c1cc(F)cc(C(F)(F)F)c1,i,i,i,i,i,x,x,x,x
CCCCCn1nc(C(=O)OCc2nnc(-c3ccccc3)o2)c2ccccc2c1=O,i,i,i,i,i,x,x,x,x
